This note sets out measurements from ChEMBL document CHEMBL1155020, “Trithiocarbonates as a novel class of HDAC inhibitors: SAR studies, isoenzyme selectivity, and pharmacological profiles” (J Med Chem, 2008).

Test [1] deals with T1, Protein deacetylase HDAC6 (Homo sapiens) (UniProt Q9UBN7).
T1 sequence (whole entry): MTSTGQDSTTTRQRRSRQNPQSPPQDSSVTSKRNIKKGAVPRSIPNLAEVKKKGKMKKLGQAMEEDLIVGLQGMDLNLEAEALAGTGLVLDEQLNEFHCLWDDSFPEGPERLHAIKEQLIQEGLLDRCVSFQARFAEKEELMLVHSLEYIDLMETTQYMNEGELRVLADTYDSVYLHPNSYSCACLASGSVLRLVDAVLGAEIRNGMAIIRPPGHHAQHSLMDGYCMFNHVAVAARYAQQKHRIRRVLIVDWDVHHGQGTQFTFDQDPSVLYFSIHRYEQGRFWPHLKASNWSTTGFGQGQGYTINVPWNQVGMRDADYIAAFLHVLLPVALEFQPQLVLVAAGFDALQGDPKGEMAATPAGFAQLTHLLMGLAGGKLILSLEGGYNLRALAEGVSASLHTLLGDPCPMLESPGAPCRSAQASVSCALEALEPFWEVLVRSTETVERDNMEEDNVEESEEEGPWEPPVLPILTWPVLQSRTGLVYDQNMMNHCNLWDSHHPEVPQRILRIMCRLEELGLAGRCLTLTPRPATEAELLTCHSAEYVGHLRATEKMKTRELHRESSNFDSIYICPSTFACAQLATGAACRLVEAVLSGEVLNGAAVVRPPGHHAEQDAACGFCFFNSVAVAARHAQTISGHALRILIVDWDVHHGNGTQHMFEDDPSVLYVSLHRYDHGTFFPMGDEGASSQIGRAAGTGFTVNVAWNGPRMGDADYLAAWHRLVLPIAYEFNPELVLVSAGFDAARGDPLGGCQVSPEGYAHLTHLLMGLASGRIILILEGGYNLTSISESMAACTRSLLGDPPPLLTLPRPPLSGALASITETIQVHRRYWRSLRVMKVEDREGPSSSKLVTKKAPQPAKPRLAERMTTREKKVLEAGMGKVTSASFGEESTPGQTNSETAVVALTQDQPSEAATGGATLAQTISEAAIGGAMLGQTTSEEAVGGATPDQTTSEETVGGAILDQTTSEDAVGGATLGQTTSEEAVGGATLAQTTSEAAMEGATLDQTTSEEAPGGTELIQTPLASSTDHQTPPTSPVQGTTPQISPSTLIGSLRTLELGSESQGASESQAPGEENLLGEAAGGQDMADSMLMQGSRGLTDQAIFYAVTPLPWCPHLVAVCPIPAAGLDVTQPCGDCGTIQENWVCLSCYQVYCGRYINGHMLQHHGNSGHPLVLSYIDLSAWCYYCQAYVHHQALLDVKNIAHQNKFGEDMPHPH
Kind of test: Inhibition of recombinant HDAC6 expressed in HEK293 cells at 32 uM. The test is classed as cell-based.

Test [2] has as its target T2, Histone deacetylase 1 (Homo sapiens, UniProt Q13547). Put plainly: Inhibition of recombinant HDAC1 expressed in HEK293 cells at 32 uM. The test is classed as cell-based.
Test [3] addresses T3, Histone deacetylase (Homo sapiens) (UniProt Q13547+O15379+Q9UBN7+Q92769+Q9UQL6+Q8WUI4+Q9BY41+Q96DB2+P56524+Q9UKV0+Q969S8). Kind of test: Inhibition of HDAC in human HeLa cells at 32 uM. The test is classed as cell-based. The essentials:
(§1)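 HeLa cells were seeded at 5 × 10^3/well, grown for 24 h, and exposed to compound for 3 h. Cell-permeable Boc-K(Ac)-AMC was added for a further 3 h. Lysis/developer buffer containing trypsin and 10 µM TSA followed, with 3 h incubation. AMC fluorescence was read at ex 355/em 460 nm, and % inhibition was given at the stated concentration.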

The target of test [4] is T3, Histone deacetylase (Homo sapiens). Put plainly: Inhibition of nuclear HDAC isolated from human HeLa cells at 32 uM. The test is classed as cell-free.
Test [5] has as its target Histone deacetylase. Kind of test: Inhibition of HDAC in human HeLa cells. The test is classed as cell-based.
Test [6] addresses T3, Histone deacetylase (Homo sapiens). Put plainly: Inhibition of HDAC in human HeLa cells assessed as induction of p21waf1 at 50 uM after 24 hrs by Western blotting. The test is classed as cell-based. The essentials:
(§2)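 HeLa cells were treated with compound at 5 and 50 µM for 24 h, then lysed in Tris pH 8 RIPA-type buffer. Equal protein amounts were separated by SDS-PAGE and blotted to PVDF. Blots were probed for acetylated histone H3 K1-20 and p21waf1, then reprobed for β-actin as loading control.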
A general note: In western blotting, separated proteins are transferred to a membrane and probed.

The target in test [7] is T2, Histone deacetylase 1. Put plainly: Inhibition of recombinant HDAC1 expressed in HEK293 cells. The test is classed as cell-based.
Test [8] concerns the target Histone deacetylase. Put plainly: Inhibition of nuclear HDAC isolated from human HeLa cells. The test is classed as cell-based.
Test [9] deals with HeLa. Put plainly: Cytotoxicity against human HeLa cells after 72 hrs by alamar blue assay. The test is classed as functional, cell-based. The essentials:
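HeLa cells were seeded at densities allowing growth through 72 h of compound exposure at 37 °C, 5% CO2. Viability was read by Alamar Blue (resazurin) reduction. Replicate assays were averaged, and IC50 was taken from concentration-effect curves.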

In test [10] the target is T3, Histone deacetylase (Homo sapiens). Put plainly: Inhibition of HDAC in human HeLa cells assessed as induction of histone H3 hyperacetylation at 50 uM after 24 hrs by Western blotting. The test is classed as cell-based. The essentials: as §2
Test [11] has as its target T4, Protein deacetylase HDAC6 (Homo sapiens, UniProt Q9UBN7).
T4 sequence (Q9UBN7 whole entry): T1 sequence (whole entry)
Kind of test: Inhibition of recombinant HDAC6 expressed in HEK293 cells. The test is classed as cell-based.

Test [12] has as its target T2, Histone deacetylase 1. Put plainly: Inhibition of recombinant HDAC1 expressed in HEK293 cells at 30 uM. The test is classed as cell-based.
The subject of test [13] is HeLa. Kind of test: Cytotoxicity against human HeLa cells at 50 uM after 72 hrs by alamar blue assay. The test is classed as functional. A general note: Alamar Blue is a resazurin reagent that responds to reducing activity.
Test [14] has as its target T3, Histone deacetylase (Homo sapiens). Kind of test: Inhibition of HDAC in human HeLa cells at 50 uM. The test is classed as cell-based. The essentials:
as §1

The target in test [15] is T4, Protein deacetylase HDAC6. Put plainly: Inhibition of recombinant HDAC6 expressed in HEK293 cells using variable substrate concentration by Lineweaver-Burke plot. The test is classed as cell-based. The essentials:
(§3)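 Inhibitor was used at 1/4, 1/2, 1, 2 and 4 times the IC50-derived concentration. Ki was obtained from Lineweaver-Burk plots, with y-axis intersection indicating substrate competition.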

The target of test [16] is T1, Protein deacetylase HDAC6 (Homo sapiens). Put plainly: Inhibition of HDAC6 in human A549 NSCLC cells assessed as induction of alpha-tubulin hyperacetylation at 10 uM after 24 hrs by Western blotting. The test is classed as cell-based. The essentials: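 A549 NSCLC cells were exposed to compound for 24 h and lysed. Western blots were probed for acetylated α-tubulin and acetylated histone H3 K1-20, then reprobed with histone H3 and α-tubulin antibodies as controls.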

Test [17] concerns the target T2, Histone deacetylase 1. Kind of test: Inhibition of recombinant HDAC1 expressed in HEK293 cells using variable substrate concentration by Lineweaver-Burke plot. The test is classed as cell-based. The essentials: as §3
In test [18] the target is T3, Histone deacetylase (Homo sapiens). Put plainly: Inhibition of nuclear HDAC isolated from human HeLa cells at 30 uM. The test is classed as cell-free.

Active and inactive are the calls of the source. The rule behind the calls is not given here.

T2 sequence (Q13547 whole entry): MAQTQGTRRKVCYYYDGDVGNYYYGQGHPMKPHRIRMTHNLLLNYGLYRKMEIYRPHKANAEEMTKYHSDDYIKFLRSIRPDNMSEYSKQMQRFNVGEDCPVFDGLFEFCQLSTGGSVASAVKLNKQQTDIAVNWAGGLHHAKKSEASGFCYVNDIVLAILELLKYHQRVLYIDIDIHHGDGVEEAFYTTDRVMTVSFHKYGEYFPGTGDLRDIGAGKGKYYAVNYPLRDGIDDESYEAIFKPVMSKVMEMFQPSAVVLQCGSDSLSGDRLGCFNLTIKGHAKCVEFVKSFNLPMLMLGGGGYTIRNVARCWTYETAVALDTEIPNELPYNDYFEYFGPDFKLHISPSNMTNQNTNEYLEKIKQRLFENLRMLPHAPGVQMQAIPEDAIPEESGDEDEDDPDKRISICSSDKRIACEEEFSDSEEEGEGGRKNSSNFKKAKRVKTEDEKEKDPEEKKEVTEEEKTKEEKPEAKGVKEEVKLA

In general, inhibition refers to the relative decrease from the control value, in per cent. With `COc1ccc(C(=O)CSC(=S)N2CCOCC2)cc1`, the inhibition is -2% in [1], 0% at Histone deacetylase 1 [2], 0% in [3] and 2% in test [4].

One may read the IC50 as the midpoint of a concentration-inhibition curve. As to `CCSC(=S)SCC(=O)c1cccc(S(=O)(=O)Nc2ccc3c(c2)OCO3)c1`, the IC50 at Histone deacetylase [5] was 1860 nM; on Histone deacetylase 1 [7], 501 nM; against Histone deacetylase [8], 14 nM; in the test on HeLa [9], 9180 nM; in test [11] it was 431 nM. For the same molecule, the outcome in [6] and in test [10] was Active.

Regarding `CCSC(=S)SCC(=O)c1ccc(C(=O)Nc2ccc(Cl)cc2)cc1`, the inhibition at Histone deacetylase 1 [12] amounted to 1%. Moreover, the IC50 against Histone deacetylase [8] was found to be 79 nM; in test [11], 1450 nM. For the same molecule, in the test on HeLa [13], the inhibition at 50 µM worked out at 0%.

Turning to `CCSC(=S)OCC(=O)c1ccc(OC)cc1`, the inhibition in test [1] amounted to 16%; at Histone deacetylase 1 [2], 6%; in test [14] it was 28%; in test [4], 16%. The IC50 with HeLa [9] is 2990 nM.

As usually defined, the Ki is the dissociation constant of the complex between target and ligand, obtained from inhibition or displacement. `CCSC(=S)SCC(=O)c1cccc(NC(=O)c2ccccc2)c1`: the IC50 stood at 964 nM at Histone deacetylase [5]; 1220 nM on Histone deacetylase 1 [7]; 120 nM against Histone deacetylase [8]; 8230 nM with HeLa [9]; 65 nM in [11]. Also, the Ki in [15] came out at 110 nM. Moreover, the outcome in test [16] was Active.

As to `CCSC(=S)SCC(=O)c1ccc(CC(=O)NCCOc2ccccc2)s1`, at Histone deacetylase 1 [17], the Ki came to 460 nM. For the same molecule, the IC50 worked out at 624 nM on Histone deacetylase [5]; 385 nM on Histone deacetylase 1 [7]; 18 nM on Histone deacetylase [8]; 5780 nM with HeLa [9]; 204 nM in test [11].

Turning to `CCNC(=S)NCC(=O)c1ccc(OC)cc1`, the inhibition in test [18] was -6%. For the same molecule, it took 5810 nM to reach half-maximal inhibition in the test with HeLa [9] (IC50).
